Experimental findings from ChEMBL document CHEMBL2346555, “Efficacious cyclic N-acyl O-amino phenol duocarmycin prodrugs” (J Med Chem, 2013) are described below.

Structures are written as SMILES. pIC50: −log10 of the molar value. The source made the active and inactive calls.

The nature of series [1]: Drug degradation in THF at 254 nM after 72 hrs by LC-MS analysis in presence of NaHCO3 and BnNH2. The series is classed as physicochemical. Particulars: THF with NaHCO3 and BnNH2; read-out: Drug degradation.
The nature of series [2]: Drug degradation in MeOH at 254 nM after 72 hrs by LC-MS analysis in presence of NaHCO3 and BnNH2. The series is classed as physicochemical. Particulars: MeOH with NaHCO3 and BnNH2; read-out: Drug degradation.
Series [3] relates to L1210. Kind of series: Cytotoxicity against mouse L1210 cells assessed as growth inhibition after 72 hrs by phosphatase assay. The class given is functional, cell-based. As to conditions: Mus musculus, L1210, 72 h. The procedure, abridged:
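L1210 mouse leukemia cells were seeded at 30,000 cells/mL in DMEM with 10% FBS and grown 24 h at 37 °C, 5% CO2. DMSO dilutions were then added at six concentrations between 0–100 or 0–1000 nM, in duplicate, for 72 h. Read-out: phosphatase substrate in 0.1 M NaOAc pH 5.5 with 0.1% Triton X-100, 5 min at 37 °C, stopped with NaOH, A405. IC50 is the average of ≥4 determinations.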

A short description of series [4]: Drug degradation in MeOH at 254 nM after 24 hrs by LC-MS analysis in presence of NaHCO3 and BnNH2. As to conditions: MeOH with NaHCO3 and BnNH2; read-out: Drug degradation. The series is classed as physicochemical.
Series [5] can be described thus: Drug degradation in MeOH at 254 nM after 2 hrs by LC-MS analysis in presence of NaHCO3 and BnSH. The class given is physicochemical. Particulars: MeOH with NaHCO3 and BnSH; read-out: Drug degradation.
Series [6] can be described thus: Half life of the compound in HCl/EtOAc at 23 degC. The class given is physicochemical.
Series [7] is described as follows: Drug degradation in MeOH at 254 nM after 48 hrs by LC-MS analysis in presence of NaHCO3 and BnNH2. The class given is physicochemical. As to conditions: MeOH with NaHCO3 and BnNH2; read-out: Drug degradation.
Series [8] can be described thus: Drug degradation in MeOH at 254 nM after 72 hrs by LC-MS analysis in presence of NaHCO3 and BnSH. Particulars: MeOH with NaHCO3 and BnSH; read-out: Drug degradation. The class given is physicochemical.
Series [9] can be described thus: Drug degradation in THF at 254 nM after 24 hrs by LC-MS analysis in presence of NaHCO3 and BnSH. The class given is physicochemical. Particulars: THF with NaHCO3 and BnSH; read-out: Drug degradation.
Series [10] is described as follows: Half life of the compound in MeOH at 23 degC in presence of NaHCO3. The class given is physicochemical. Particulars: MeOH with NaHCO3.
Series [11] can be described thus: Drug degradation in THF at 254 nM after 2 hrs by LC-MS analysis in presence of NaHCO3 and BnSH. The class given is physicochemical. Particulars: THF with NaHCO3 and BnSH; read-out: Drug degradation.
The nature of series [12]: Stability of the compound in THF at 254 nM under non basic condition in presence of BnNH2. The series is classed as physicochemical. As to conditions: 0.254 µM.
A short description of series [13]: Drug degradation in THF at 254 nM after 48 hrs by LC-MS analysis in presence of NaHCO3 and BnSH. The class given is physicochemical. As to conditions: THF with NaHCO3 and BnSH; read-out: Drug degradation.
Series [14] can be described thus: Drug degradation in THF at 254 nM after 2 hrs by LC-MS analysis in presence of NaHCO3 and BnNH2. The class given is physicochemical. As to conditions: THF with NaHCO3 and BnNH2; read-out: Drug degradation.
The nature of series [15]: Stability of the compound in MeOH at 254 nM after 2 hrs by LC-MS analysis in presence of NaHCO3 and BnNH2. The series is classed as physicochemical. Particulars: 0.254 µM.
The nature of series [16]: Drug degradation in THF at 254 nM after 72 hrs by LC-MS analysis in presence of NaHCO3 and BnSH. As to conditions: THF with NaHCO3 and BnSH; read-out: Drug degradation. The series is classed as physicochemical.
The nature of series [17]: Stability of the compound in THF at 254 nM under non basic condition in presence of BnSH. The series is classed as physicochemical. Particulars: 0.254 µM.
Series [18] can be described thus: Drug degradation in THF at 254 nM after 48 hrs by LC-MS analysis in presence of NaHCO3 and BnNH2. The series is classed as physicochemical. Particulars: THF with NaHCO3 and BnNH2; read-out: Drug degradation.
The nature of series [19]: Drug degradation in MeOH at 254 nM after 48 hrs by LC-MS analysis in presence of NaHCO3 and BnSH. As to conditions: MeOH with NaHCO3 and BnSH; read-out: Drug degradation. The series is classed as physicochemical.
Series [20] in a line: Drug degradation in THF at 254 nM after 24 hrs by LC-MS analysis in presence of NaHCO3 and BnNH2. The series is classed as physicochemical. As to conditions: THF with NaHCO3 and BnNH2; read-out: Drug degradation.
Series [21] in a line: Drug degradation in MeOH at 254 nM after 24 hrs by LC-MS analysis in presence of NaHCO3 and BnSH. The class given is physicochemical. As to conditions: MeOH with NaHCO3 and BnSH; read-out: Drug degradation.
Series [22] is described as follows: Stability of the compound in DMF/H2O at 23 degC after 5 days in presence of NaHCO3. The series is classed as physicochemical. As to conditions: 120 h.
A short description of series [23]: Stability of the compound in THF at 23 degC after 5 days in presence of NaHCO3. Particulars: 120 h. The series is classed as physicochemical.
A short description of series [24]: Stability of the compound in MeOH at 23 degC after 5 days in presence of NaHCO3. The class given is physicochemical. Particulars: 120 h.
Series [25] can be described thus: Stability of the compound in H2, Pd/C, MeOH, at 23 degC after 1 hr. The series is classed as physicochemical.
Series [26] deals with A549. Kind of series: Cytotoxicity against human A549 cells assessed as growth inhibition under hypoxic condition after 72 hrs by SRB assay. As to conditions: A549, 72 h. The series is classed as functional, cell-based. The method, boiled down:
(§1)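 Before the assay, A549 and PC3/MM2 cells were adapted for one week under hypoxia (37 °C, 5% CO2, 0.5% O2), subcultured twice; viability was checked by trypan blue. Cells were plated, held 24 h aerobic (37 °C, 5% CO2) or hypoxic, then exposed 72 h to 10 concentrations. SRB read-out per NCI DTP. Growth = [(Ti − Tz)/(C − Tz)] × 100%. IC50 by sigmoidal nonlinear regression, n = 3 independent experiments.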

Series [27] in a line: Cytotoxicity against human PC3MM2 cells assessed as growth inhibition under aerobic condition after 72 hrs by SRB assay. The class given is functional, cell-based. As to conditions: PC3MM2, 72 h. The procedure, abridged: as §1
(Sulforhodamine B stains cellular protein and so reports cell mass.)

The nature of series [28]: Fraction unbound in human plasma. The series is classed as ADME, cell-free.
Series [29] in a line: Half life in human plasma.
Series [30] in a line: Half life of the compound in phosphate buffer at pH 7.
Series [31] concerns A549. The series is described as follows: Hypoxic cytotoxicity ratio of IC50 for human A549 cell under aerobic condition to IC50 for human A549 cells under hypoxic condition. The series is classed as functional.
The test system of series [32] is Mus musculus. The series is described as follows: Toxicity in B6D2F1 mouse allografted with mouse L1210 cells assessed as mortality at 60 ug/kg, ip tid administered on day 1 to 9 measured after 366 days. The class given is organism-based. Particulars: in vivo, 0.06 mg/kg, 8784 h. The procedure, abridged: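 Syngeneic L1210 cells (1 × 10^6) were given i.p. to B6D2F1 mice on day 0; 10 per group. Compound in 100% DMSO was injected i.p. on days 1, 5 and 9. Animals were monitored daily and weighed twice weekly, with the study extended to 366 days. Deaths from drug toxicity were recorded.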

Series [33] deals with L1210. The series is described as follows: Antitumor activity against mouse L1210 cells allografted in B6D2F1 mouse assessed as mean survival period at 1000 ug/kg, ip tid administered on day 1 to 9 measured after 366 days relative to vehicle-treated control. The class given is functional. The procedure, abridged:
(§2)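 L1210 cells (1 × 10^6) injected i.p. into B6D2F1 mice on day 0; 10 mice per group, randomized to vehicle or treatment. Dosing in 100% DMSO i.p. on days 1, 5 and 9 at 60–2500 μg/kg/inj. Animals were monitored daily and weighed twice weekly, with follow-up extended to 366 days. T/C = total survival days of the treated group ÷ total survival days of the control group × 100.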

For series [34], the system named is L1210. The series is described as follows: Antitumor activity against mouse L1210 cells allografted in B6D2F1 mouse assessed as mean survival period at 200 ug/kg, ip tid administered on day 1 to 9 measured after 366 days relative to vehicle-treated control. The series is classed as functional. The procedure, abridged: as §2
In series [35] the test system is A549. The series is described as follows: Cytotoxicity against human A549 cells assessed as growth inhibition under aerobic condition after 72 hrs by SRB assay. As to conditions: A549, 72 h. The class given is functional, cell-based. The procedure, abridged: as §1
Series [36] concerns L1210. Kind of series: Antitumor activity against mouse L1210 cells allografted in B6D2F1 mouse assessed as mean survival period at 2500 ug/kg, ip tid administered on day 1 to 9 measured after 366 days relative to vehicle-treated control. The series is classed as functional. The procedure, abridged:
as §2

Series [37] is described as follows: Hypoxic cytotoxicity ratio of IC50 for human PC3MM2 cell under aerobic condition to IC50 for human PC3MM2 cells under hypoxic condition. The series is classed as functional.
Series [38] relates to L1210. The series is described as follows: Antitumor activity against mouse L1210 cells allografted in B6D2F1 mouse assessed as mean survival period at 500 ug/kg, ip tid administered on day 1 to 9 measured after 366 days relative to vehicle-treated control. The class given is functional. The method, boiled down: as §2
For series [39], the system named is Neurospora discreta. Kind of series: Induction of Neurospora discreta w794 [5-32P]-DNA alkylation thermal-induced strand cleavage at 1 x 10^-2 M incubated for 48 hrs at 23 degC followed by thermolysis at 100 degC measured after 30 mins by PAGE/autoradiographic analysis.
Series [40] is described as follows: Stability of the compound in Mo(CO)6, MeCN/H2O after 3 hrs. The series is classed as physicochemical.
A short description of series [41]: Cytotoxicity against human PC3MM2 cells assessed as growth inhibition under hypoxic condition after 72 hrs by SRB assay. The class given is functional, cell-based. Particulars: PC3MM2, 72 h. The procedure, abridged: as §1
In series [42] the test system is L1210. The series is described as follows: Antitumor activity against mouse L1210 cells allografted in B6D2F1 mouse assessed as mean survival period at 60 ug/kg, ip tid administered on day 1 to 9 measured after 366 days relative to vehicle-treated control. The class given is functional. The method, boiled down: as §2
Series [43] in a line: Half life in mouse plasma.

As for `CC(C)(C)OC(=O)N1C[C@@H](CCl)c2c1cc1c3c(cccc23)C(=O)NO1`, the degraded at 72 h, 0.254 µM is 3% in series [1], 16% in series [2], 83% in series [8] and 46% in series [16]. The pIC50 (in general, the negative decadic logarithm of the IC50, by convention in mol/L) in series [3] was 6.19. Moreover, the degraded at 24 h, 0.254 µM in series [4] stood at 9%; in series [9], 33%; in [20] it was 3%; in series [21], 58%. The figures for the degraded at 2 h, 0.254 µM in series [5] and in series [11] were 33% and 28%, respectively. For the same compound, the half-life – broadly, the time needed for the level to fall by half in the phase considered – in series [6] is 2 h; in series [10] it was 70 h. Moreover, the degraded at 48 h, 0.254 µM in series [7] was 15%; in series [13] it was 39%; in series [18], 4%; in [19], 75%. Besides, the Stability entry in [12], in series [15] and in series [17] was “Stable” in each case. Further, the degraded at 2 h in series [14] amounted to 2%.

Take `CN1Oc2cc3c(c4cccc(c24)C1=O)[C@H](CCl)CN3C(=O)OC(C)(C)C`: the pIC50 in [3] was 6.07. The half-life in [6] is 24 h. The Stability entry in series [22], in [23] and in series [24] was “Stable” throughout.

`CN1Oc2cc3c(c4cccc(c24)C1=O)[C@H](CCl)CN3C(=O)c1cc2cc(NC(=O)c3cc4ccccc4[nH]3)ccc2[nH]1`: the Stability entry in [25] and in [40] was “Unstable” each time. Also, the pIC50 in series [26] was 8.30; in series [3], 9.00; in [27], 6.46; in series [35], 7.60; in [41], 7.46. For the same compound, the fraction unbound (as a rule, free concentration divided by total concentration) in series [28] is less than 0.05. In addition, the half-life in series [29] was more than 168 h; in series [6], more than 72 h; in series [30], more than 672 h; in series [43], more than 48 h. In addition, the results for the “Ratio IC50” value in [31] and in [37] were 5 and 10, respectively. In addition, in series [32], the Activity entry is given as “Toxic”. Besides, the T/C in series [33] is listed as more than 1130; in series [34] it was more than 386; in series [36], more than 1500; in [38], more than 1142; in [42] it was 159. In [39], the result was inactive.
